Measurements: ChEMBL document CHEMBL1143430, “Synthesis and free radical scavenging activity of some new spiropyranocoumarins” (Bioorg Med Chem Lett, 2008)

Columns and labels:
[1] = system: Radical scavenging activity; assay: Antioxidant activity assessed as DPPH free radical scavenging activity after 20 mins; format: functional
Method in brief: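 Test compound at 5–200 μM mixed with an equal volume of 200 μM DPPH in ethanol, incubated 20 min at room temperature; absorbance read at 517 nm (also at 30, 45 and 60 min). IC50 = concentration giving 50% inhibition of 200 μM DPPH, from linear regression over at least five concentrations in triplicate; mean ± SD of at least three experiments.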

[2] = Antioxidant activity assessed as inhibition of xanthine-xanthine oxidase generated superoxide anion radical production at 0.5 mM; format: functional
Method in brief: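 Superoxide generated enzymically by xanthine oxidase (0.07 U ml⁻¹, added to start the reaction) with 200 μM xanthine and 600 μM NBT in 0.1 phosphate buffer, pH 7.4. Read-out was the NBT reduction product.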

SMILES	IC50 [1] [µM]	inhibition [2] [%]
O=c1cc(O)c2ccc3c(c2o1)C=CC1(O3)C2CC3CC(C2)CC1C3 (configuration not stated)	130	37.3
O=c1cc(O)c2ccc3c(c2o1)C=CC1(CCCC1)O3	182	< 10
O=c1cc(O)c2ccc3c(c2o1)[C@@H](O)[C@@H](O)C1(CCCCCC1)O3	158	35.8
O=c1cc(O)c2ccc3c(c2o1)C=CC1(CCCCC1)O3	201	< 10
O=c1cc(O)c2ccc3c(c2o1)[C@@H](O)[C@@H](O)C1(CCCCC1)O3	161	51.7
O=c1ccc2ccc(O)cc2o1 [UMBELLIFERONE]	> 400	32.6
O=c1cc(O)c2ccc3c(c2o1)[C@@H](O)[C@@H](O)C1(CCCC1)O3	97.8	63.5
O=c1cc(O)c2ccccc2o1 [4-HYDROXYCOUMARINS]	124	19.4
Cc1cc(C(C)(C)C)c(O)c(C(C)(C)C)c1 [BUTYLATED HYDROXYTOLUENE]	83.8	–
Oc1ncnc2[nH]ncc12	–	42.3
O=c1cc(O)c2ccc3c(c2o1)C=CC1(CCCCCC1)O3	202	< 10
O=c1cc(O)c2ccc3c(c2o1)[C@@H](O)[C@@H](O)C1(O3)C2CC3CC(C2)CC1C3 (some centres not stated)	166	48.3
